Bioassay records deposited in PubChem BioAssay by The Scripps Research Institute Molecular Screening Center.
NR2E3 ag-1 – NR2E3 (human) agonism; Q9Y5X4; GST-NR2E3/biotin-RetCOR TR-FRET, 1536-well; inhibition of corepressor binding, % at 4.78 µM; actives 0.12% (n = 320,000); AID 2300;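 active means percent inhibition above the cutoff of mean plus 3 SD of all tested compounds, set per screening campaign, cut at about 20% in these data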;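 further: 0% = DMSO wells and 100% = biotin wells as full block of FRET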
Target sequence (Q9Y5X4 whole entry, looked up): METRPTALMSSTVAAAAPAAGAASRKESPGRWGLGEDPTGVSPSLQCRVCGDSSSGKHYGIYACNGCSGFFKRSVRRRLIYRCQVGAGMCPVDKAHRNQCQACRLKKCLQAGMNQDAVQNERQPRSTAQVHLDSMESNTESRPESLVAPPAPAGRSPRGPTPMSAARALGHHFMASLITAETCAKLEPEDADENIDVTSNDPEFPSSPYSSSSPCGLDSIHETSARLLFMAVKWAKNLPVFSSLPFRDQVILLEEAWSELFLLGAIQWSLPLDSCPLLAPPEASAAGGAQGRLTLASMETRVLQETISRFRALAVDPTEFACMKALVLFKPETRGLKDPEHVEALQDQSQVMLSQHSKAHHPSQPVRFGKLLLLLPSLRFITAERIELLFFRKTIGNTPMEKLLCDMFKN
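Test system – NR2E3–RetCOR corepressor complex · Quantity – NR2E3 fusion 1.35 nM · Buffer or medium – Tris pH 7.5 · Incubation – Compound–protein incubation for 5 h at 4 °C · Technique – TR-FRET, Eu(K)-anti-GST donor, streptavidin-D2 acceptor, ex 340, em 617/671 nm · Evaluation – percent inhibition of 671/617 nm emission ratio versus biotin and DMSO controls · Plate – 1536-well format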
NR2E3 ag-2 – agonists of human NR2E3 nuclear receptor. inhibition of corepressor binding, % at 3.98 µM. actives 0.35% (n = 360,000). CHO-S Gal4-NCOR/VP16-NR2E3 two-hybrid, luciferase. Q9Y5X4;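 active means inhibition above the mean of all tested compounds plus 3 SD, cut at about 70% in these data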;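 further: 0% = DMSO with NR2E3 transfected cells and 100% = cells lacking NR2E3 construct; higher means lower luciferase signal from less NR2E3 corepressor binding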
PP5 inh – blocks human protein phosphatase 5 activity; purified PP5c, OMFP substrate fluorescence; AID 1987; actives 0.18% (n = 320,000); P53041; inhibition, % at 6.7 µM;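 active means inhibition above the campaign's mean inhibition across all tested compounds plus 3 SD, cut at about 9.5% in these data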;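 further: 0% = DMSO only and 100% = 100 µM cantharidin control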
PP1 counter – counter-screen for PP5 inhibitors: inhibitors of human PP1-alpha; P62136; purified PP1alpha, OMFP fluorescence; inhibition, % at 6.7 µM; actives 0.9% (n = 320,000);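 active means inhibition above the mean inhibition of all tested compounds plus 3 SD, computed separately for each screening campaign, cut at about 15% in these data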
Target sequence (P62136 whole entry, looked up): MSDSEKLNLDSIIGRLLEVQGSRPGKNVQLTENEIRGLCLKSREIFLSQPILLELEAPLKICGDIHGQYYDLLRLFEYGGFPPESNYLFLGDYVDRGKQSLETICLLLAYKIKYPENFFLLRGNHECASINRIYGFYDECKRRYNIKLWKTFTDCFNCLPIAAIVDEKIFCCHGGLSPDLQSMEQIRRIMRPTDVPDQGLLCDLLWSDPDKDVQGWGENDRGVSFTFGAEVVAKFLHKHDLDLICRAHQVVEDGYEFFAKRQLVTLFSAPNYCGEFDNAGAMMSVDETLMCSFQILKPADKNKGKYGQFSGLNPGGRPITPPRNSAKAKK
PP1 inh confirm – human PP1 phosphatase inhibition, confirmation; shares compounds with PP1 counter; purified PP1alpha, OMFP substrate fluorescence; inhibition, % at 6.7 µM; actives 52% (n = 1,900); AID 2358;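 active means mean PP1 inhibition above a set limit taken from the earlier primary screen, cut at about 15% in these data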
PP5 counter – inhibits human PP5 phosphatase in PP1 counter-screen; purified PP5c, OMFP fluorescence; shares compounds with PP1 counter; inhibition, % at 6.7 µM; actives 4% (n = 1,900);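 active means mean PP5 inhibition over triplicate wells above about 9.5% taken from the earlier PP1 screen, limit read from the data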
Active calls of the source: *; nt = not tested or not shown. This is a sample that favours compounds with a hit; in the whole collection about 1.3% have one here.

SMILES | NR2E3 ag-1 | NR2E3 ag-2 | PP5 inh | PP1 counter | PP1 inh confirm | PP5 counter
Cc1cc(-c2nnc3n2N=C(c2ccc(-c4ccccc4)cc2)CS3)n[nH]1 | -2.5 | -5.7 | -0.2 | 34.3* | 22.6* | -0.6
COc1ccc(CN2C(=O)c3cccnc3C2O)cc1 (centres undefined) | 2.4 | -17.6 | 8.1 | 34.3* | 24.9* | -4.3
C/C(=N\NC(=O)C1CCCN(S(=O)(=O)c2ccccc2)C1)c1ccccn1 (centres undefined) | -0.9 | -3.8 | 1.3 | -1.6 | nt | nt
CN(Cc1ccccc1)S(=O)(=O)c1ccc(C(=O)Nc2nnc(C3CC3)o2)cc1 | -4.3 | -3.8 | 2.2 | 36.4* | 31.1* | -0.2
Cc1cc([N+](=O)[O-])nn1CC(=O)NCc1ccc(Cl)cc1 | 0.5 | 11.7 | 0.2 | -3.2 | nt | nt
Cc1ccc(S(=O)(=O)N(CC(=O)N/N=C/c2ccccc2C(=O)O)c2cc(Cl)cc(Cl)c2)cc1 | 5.4 | -33.0 | 0.8 | 18.9* | 19.4* | 0.9
COC(=O)c1nccc2c1[nH]c1ccccc12 | -1.0 | -34.1 | -3.8 | -4.1 | nt | nt
CC1CCCCN1S(=O)(=O)c1ccc(N(C(=O)c2cnccn2)C(C(=O)NC2CCCC2)c2cccs2)cc1 (centres undefined) | 2.8 | -0.8 | 0.4 | 0.2 | nt | nt
CCN(Cc1ccccc1)S(=O)(=O)c1ccc(C(=O)Nc2nnc(C)o2)cc1 | 2.3 | 11.2 | 2.6 | 38.2* | 26.3* | -1.5
O=C(CSc1nc2c([nH]c3ccccc32)c(=O)n1-c1cccc(Cl)c1)N1CCOCC1 | 5.0 | -8.0 | -2.1 | 21.5* | 24.8* | -2.0
COc1ccc(NC(=O)Nc2cc(NC(=O)Nc3ccc(OC)cc3)c(C)nc2C)cc1 | 0.5 | -7.3 | 3.2 | 18.3* | 21.1* | -1.5
CCOC(=O)Cn1c(=NC(=O)c2sc3ccccc3c2Cl)sc2cc(S(N)(=O)=O)ccc21 | -25.6 | -14.6 | -0.3 | 30.4* | 31.5* | -3.0
O=C1CC(=O)C(n2cncn2)C(c2cccc(Cl)c2)C1 (centres undefined) | -0.4 | -9.2 | 1.7 | 22.2* | -5.9 | -5.5
O=C(Cn1nnc2ccccc2c1=O)NCC1CCC(C(=O)O)CC1 (centres undefined) | -3.3 | -15.0 | -0.6 | -3.1 | nt | nt
Oc1ccc(/C=N/Nc2ccc(Cl)nn2)c(O)c1O | -0.5 | -16.7 | 2.4 | 17.7* | 38.2* | -6.2
Cn1c(=O)oc2cc(S(=O)(=O)Nc3cccc(C(=O)O)c3)ccc21 | 2.1 | -4.0 | 2.5 | 42.5* | -2.4 | 0.1
O=C1NC[C@H](CCCCN2C[C@H](Cc3ccc(O)cc3)N(CCc3ccccc3)C(=O)C2=O)N(CC2CCCCC2)C1=O | nt | -11.7 | nt | nt | nt | nt
Cc1cc(-c2ccc3c(c2)COc2c4ccccc4nn2-3)on1 | 4.7 | -107.2 | -0.1 | 25.3* | 26.2* | -5.3
Cc1ccc(C2CC(c3ccccc3)=NN2c2ccc(S(N)(=O)=O)cc2)cc1 (centres undefined) | nt | -9.6 | nt | nt | nt | nt
COCCN(C(=O)COC(=O)c1cc2c(s1)CCC2)c1c(N)n(Cc2ccccc2)c(=O)[nH]c1=O | 3.9 | -25.5 | -2.0 | 17.9* | 4.8 | -4.6
Cc1ccc(S(=O)(=O)N2[C@@H](c3ccc(C(C)(C)C)cc3)C(C(=O)O)=CC[C@H]2c2ccc(Cl)c(Cl)c2)cc1 | nt | -11.4 | nt | nt | nt | nt
CC1(c2ccccc2Br)NC(=O)N(CC(=O)NC2CCCCC2)C1=O (centres undefined) | 3.0 | 16.1 | -0.3 | -2.5 | nt | nt
CN1C(C)(C)CC(O)(C(=O)O)CC1(C)C | nt | 19.6 | nt | nt | nt | nt
Fc1ccc(-c2n[nH]c(=S)n2-c2ccc3c(c2)OCCO3)cc1 | 0.1 | -41.5 | -1.9 | 2.1 | nt | nt
CCOc1ccccc1C(=O)NCC(=O)NCC(c1ccc(OC)cc1)N1CCOCC1 (centres undefined) | 4.6 | 12.3 | -0.7 | 22.8* | -2.3 | -2.9
SMILES | NR2E3 ag-1 | NR2E3 ag-2 | PP5 inh | PP1 counter | PP1 inh confirm | PP5 counter
C/C(CC(=O)Nc1ccc(Cl)c(C(F)(F)F)c1)=N\NC(=O)c1cc2ccccc2cc1O | -2.3 | 4.4 | 2.7 | 19.0* | 8.3 | -2.6
CN(C)c1ccc(CNC(=O)CCNS(=O)(=O)c2cc(Br)cnc2N)cc1 | 2.9 | -9.2 | -0.4 | -1.4 | nt | nt
CCN(CC)C(=O)Cn1c(=O)c2ccccc2n2c(=S)sc(-c3cccc(C)c3)c12 | -0.3 | 8.5 | -0.2 | -4.6 | nt | nt
O=C(c1ccc(S(=O)(=O)Nc2cccc(C(F)(F)F)c2)cc1)N1CCN(c2ccccc2O)CC1 | -6.2 | 29.6 | 1.3 | -4.5 | nt | nt
O=C(O)C1C2CCC(O2)C1C(=O)NCCC1=CCCCC1 (centres undefined) | -0.9 | -19.3 | 69.0* | 60.7* | 31.2* | 40.6*
O=C(O)c1cc(-c2ccc(Cl)cc2)n(-c2cccc(Cl)c2)n1 | -1.2 | -1.3 | 0.8 | 50.3* | 48.7* | 1.1
Cc1cccc(NC(=O)CNC(=O)c2sc3ccccc3c2Cl)n1 | -6.5 | 2.4 | -1.5 | 22.4* | 3.5 | -3.5
CCOC(=O)N1CCN(S(=O)(=O)N2CCCC(C(=O)NCc3ccccc3OCC)C2)CC1 (centres undefined) | nt | 3.0 | nt | nt | nt | nt
COc1ccc(OC)c(NC(=O)CSc2nc3nc(C)cc(C)n3n2)c1 | 1.3 | -7.9 | 3.6 | -2.9 | nt | nt
CC1=Nc2nc(N3CCCCC3)c(C#N)c3c4c(nc(c23)N1)N(c1ccc(C(C)C)cc1)C(=O)C4 | 7.0 | 1.5 | 1.4 | 19.8* | 16.1* | -1.1
O=C1CCCc2oc3c(cc(NS(=O)(=O)c4ccc5c6c(cccc46)C(=O)N5)c4ccccc43)c21 | -2.5 | -1.8 | 3.6 | 19.6* | 10.9 | 4.6
O=C(COC(=O)/C=C/c1ccc(F)cc1)Nc1nnc(-c2ccccc2)o1 | 1.1 | 0.6 | 4.1 | 18.5* | 28.5* | -8.2
O=C(CCN1C(=O)/C(=C/c2ccccc2Cl)SC1=S)NNC(=O)c1cccnc1 | 1.1 | -6.5 | -1.2 | -1.8 | nt | nt
O=C(O)c1nn(-c2cccc(Cl)c2)c(=O)cc1O | -2.7 | -7.4 | 3.5 | -3.4 | nt | nt
CN(C)c1nc(OCCOC(=O)COc2ccc(Cl)cc2Cl)nc(N(C)C)n1 | 2.6 | 22.3 | 2.5 | 1.2 | nt | nt
COc1ccc(-n2c(COc3ccc(C)cc3)nnc2SCc2ccc(C#N)cc2)cc1 | -2.1 | -2.3 | 3.0 | 2.6 | nt | nt
O=C(OCC(=O)N1CCN(C(=O)c2ccco2)CC1)c1cc(-c2ccco2)nc2ccccc12 | 0.6 | 0.2 | 1.7 | 21.8* | 13.1 | -5.0
Cc1cccc(NC(=O)CNC(=O)COc2ccc(-c3ccc(C#N)cc3)cc2)c1C | -8.3 | 22.2 | 4.7 | 20.3* | 17.6* | -1.1
O=C(Nc1cc(Cl)ccc1C(=O)O)c1ccc(CN2C(=O)c3ccccc3C2=O)cc1 | 4.2 | 8.0 | 0.9 | 1.6 | nt | nt
CCOC(=O)c1c(C)[nH]c(=S)c(C#N)c1-c1ccc(OC)cc1 | 14.0 | 0.4 | 2.6 | -4.1 | nt | nt
O=C(C1CCN(Cc2cn[nH]c2-c2ccc(F)cc2F)CC1)N1CCOCC1 | 0.2 | 2.3 | 0.3 | 42.7* | -2.6 | -1.2
Cc1cc(SCC(=O)c2cccc([N+](=O)[O-])c2)nc(=O)[nH]1 | -1.9 | -71.8 | 0.8 | 4.3 | nt | nt
